Source: PubChem (several laboratories)
beta cell repl: MIN6 beta-cell proliferation induction | MIN6 cells proliferation, ATPlite luminescence, 48 h; cells starved in 0.2% serum; 100% = growth in 10% serum | proliferation, % at 10 µM | 330,000 tested, 0.29% active;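 active means compounds whose signal lies at least 3.5 SD above the mean of all wells on their plate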;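 further: 0% = DMSO-treated cells in low-serum medium and 100% = 10% serum control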
Myeloid diff MLP: myeloid differentiation induction. ER-HoxA9 myeloid progenitors, lysozyme-GFP differentiation, flow cytometry. calls only at 10 µM. 360,000 tested, 1% active;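 active means normalized GFP-positive differentiation at or above the plate's own cutoff, the solvent-only control mean plus 3 SD; inconclusive means no clear call, values can overlap the other calls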;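 further: cells exposed to compound for four days before flow analysis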
DAGLB inhibitor: diacylglycerol lipase beta (human) inhibition. 340,000 tested, 0.059% active. AID 504411. HEK293T DAGLB membrane lysate, EnzChek fluorogenic substrate. Q8NCG7. inhibition, % at 5.17 µM; in the data active means inhibition above about 34%;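 further: 0% = enzyme with vehicle and 100% = wells lacking enzyme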
SENP1 FRET inh: SENP1 (human) catalytic domain inhibition; Q9P0U3; recombinant SENP1 catalytic domain, CyPet-SUMO1-YPet FRET cleavage; inhibition, % at 10 µM; 360,000 tested, 0.21% active; AID 624204;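 active means inhibition at least 30% at 10 µM, raw YFP signal under a set limit, fluorescence ratio 0.5 to 1.5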;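 further: 0% = enzyme with DMSO and 100% = no enzyme wells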
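Compound: 10 µM single point, 0.5% DMSO; Test system: hSENP1 catalytic domain, recombinant; Timing: 50 min reaction at room temperature; Technique: FRET, CFP and YFP emission; Control set: no-enzyme wells low, DMSO-plus-enzyme wells high control.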
MT1-MMP act inh: inhibitors of human MT1-MMP activation; 360,000 tested, 0.061% active; AID 651647; GFP/RFP ratio change, % at 20 µM; HT1080 RFP-PRO-GFP cells, GFP/RFP ratio fluorescence, overnight; percent of plate control window, DMSO zero;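 active means GFP/RFP ratio change of at least 30% with cell ATP level not reduced by more than half and red fluorescence within 50% of control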
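Assay system – RFP-PRO-GFP reporter HT1080 cells · Compound dosing – single dose of 20 µM compound, 1% DMSO final · Incubation – overnight compound exposure at 37 °C · Measure – GFP/RFP fluorescence ratio · Benchmarks – DMSO wells and RFP-L50D-GFP cells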
CendR NRP1 mod: alters CendR peptide binding to human NRP-1. O14786. FAM-RPARPAR peptide binding to NRP-1, fluorescence polarization. inhibition, % at 25 µM. 360,000 tested, 0.85% active;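 active means inhibition or corrected inhibition above about 18%, plus a signal ratio from 0.5 to 1.5, limit read from the data, passing the limit was not always enough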
An asterisk follows results filed as active. Most compounds without a hit are left out; they make up all but 2.4% or so of the library.

Results for CCN(CC)c1ccc(N=Cc2ccccc2[N+](=O)[O-])cc1 ?
beta cell repl: 0; Myeloid diff MLP: inactive; DAGLB inhibitor: 12; SENP1 FRET inh: 12; MT1-MMP act inh: 52*; CendR NRP1 mod: -13

How did O=S(=O)(c1cccc(Cl)c1)N1CN(CC2CCCO2)c2nc3ccccc3nc21 (stereo unspecified) do in these assays?
beta cell repl: -1; Myeloid diff MLP: active; DAGLB inhibitor: 3; SENP1 FRET inh: -30; MT1-MMP act inh: -3; CendR NRP1 mod: -4

How did Cc1ccc2oc(C(=O)NCC(c3ccco3)N3CCCC3)c(C)c2c1 (stereo unspecified) do in these assays?
beta cell repl: -5; Myeloid diff MLP: active; DAGLB inhibitor: 0; SENP1 FRET inh: -1; MT1-MMP act inh: 2; CendR NRP1 mod: 4

What do the screens show for `CNC(=O)C(=O)NCC1OCCCN1S(=O)(=O)c1ccc(F)cc1C` (stereo unspecified)?
beta cell repl: -2; Myeloid diff MLP: inactive; DAGLB inhibitor: -1; SENP1 FRET inh: 2; MT1-MMP act inh: -2; CendR NRP1 mod: 27*

Results for C/C(=N\N1C(=O)c2ccccc2NC1c1ccco1)c1ccccc1O (stereo unspecified) ?
beta cell repl: -6; Myeloid diff MLP: inconclusive; DAGLB inhibitor: 0; SENP1 FRET inh: -7; MT1-MMP act inh: -1; CendR NRP1 mod: 8

Results for Cc1c(CC(=O)O)c(=O)oc2c(C)c(OCc3ccc(F)cc3F)ccc12 ?
beta cell repl: 0; Myeloid diff MLP: inactive; DAGLB inhibitor: -3; SENP1 FRET inh: -1; MT1-MMP act inh: 0; CendR NRP1 mod: 2

Results for Nc1cccc2c(O)cccc12 ?
beta cell repl: -4; Myeloid diff MLP: active; DAGLB inhibitor: 1; SENP1 FRET inh: -8; MT1-MMP act inh: -2; CendR NRP1 mod: -4

Results for COc1cc(CN(CC2CCCO2)C(=O)c2ccco2)cc(OC)c1OC (stereo unspecified) ?
beta cell repl: -4; Myeloid diff MLP: inactive; DAGLB inhibitor: -3; SENP1 FRET inh: 1; MT1-MMP act inh: -3; CendR NRP1 mod: 16

What do the screens show for `N#CCCN1CCNCC1`?
beta cell repl: 0; DAGLB inhibitor: 2; SENP1 FRET inh: 1; MT1-MMP act inh: 2; CendR NRP1 mod: 34*

What do the screens show for `O=C(COc1ccc2c3c(c(=O)oc2c1)CCCC3)NCCN1CCOCC1`?
beta cell repl: -2; Myeloid diff MLP: inactive; DAGLB inhibitor: -1; SENP1 FRET inh: 0; MT1-MMP act inh: 3; CendR NRP1 mod: 24*

What do the screens show for `Cc1cc(C)n2nc(C(=O)N/N=C/c3cccc(Cl)c3)nc2n1`?
beta cell repl: 0; Myeloid diff MLP: inactive; DAGLB inhibitor: -6; SENP1 FRET inh: 3; MT1-MMP act inh: -4; CendR NRP1 mod: 2

Results for Cc1cc(NC(=O)CSc2nc3c(C)cccc3cc2C)no1 ?
beta cell repl: -3; Myeloid diff MLP: inactive; DAGLB inhibitor: -3; SENP1 FRET inh: 2; MT1-MMP act inh: 0; CendR NRP1 mod: 8

Results for CN1C=CC(=O)[C@@H](OC(=O)Nc2ccc(Br)cc2)[C@H]1c1ccccc1Br ?
DAGLB inhibitor: -1; SENP1 FRET inh: -1; MT1-MMP act inh: 5; CendR NRP1 mod: 4

What do the screens show for `COc1ccc(/C=C/C(=O)NCC(=O)N/N=C/c2cccnc2)cc1`?
beta cell repl: -1; Myeloid diff MLP: inactive; DAGLB inhibitor: 0; SENP1 FRET inh: 2; MT1-MMP act inh: 3; CendR NRP1 mod: -6

How did CN(N=Nc1nc[nH]c1C(N)=O)C1CCCCC1 do in these assays?
Myeloid diff MLP: inconclusive; SENP1 FRET inh: -2; MT1-MMP act inh: -8; CendR NRP1 mod: -6

What do the screens show for `COC(=O)[C@]1(Cc2ccccc2)N[C@H](c2ccc(-c3ccc(OC)cc3)cc2)[C@@H]2C(=O)N(C)C(=O)[C@@H]21`?
beta cell repl: -2; Myeloid diff MLP: inactive; DAGLB inhibitor: -1; SENP1 FRET inh: 0; MT1-MMP act inh: 0; CendR NRP1 mod: 3

Results for CC1(C(=O)OCC(=O)Nc2cc(S(=O)(=O)N3CCOCC3)ccc2Cl)CC1(Cl)Cl (stereo unspecified) ?
Myeloid diff MLP: inactive; DAGLB inhibitor: 0; SENP1 FRET inh: 1; MT1-MMP act inh: 1; CendR NRP1 mod: -2

Results for CCOC(=O)N1CCN(C(=O)CSCC(=O)Nc2nc(-c3ccc4c(c3)OCO4)cs2)CC1 ?
beta cell repl: -3; Myeloid diff MLP: inactive; DAGLB inhibitor: -3; SENP1 FRET inh: 1; MT1-MMP act inh: 16; CendR NRP1 mod: 0

How did Cc1cccc(N2CCN(C(=O)C3CCN(S(=O)(=O)c4cccc5nsnc45)CC3)CC2C)c1 (stereo unspecified) do in these assays?
beta cell repl: 1; Myeloid diff MLP: inactive; DAGLB inhibitor: -1; SENP1 FRET inh: 1; MT1-MMP act inh: 2; CendR NRP1 mod: 8

How did ClCc1nc2ccccc2c2ccccc12 do in these assays?
beta cell repl: -4; Myeloid diff MLP: inconclusive; DAGLB inhibitor: 0; SENP1 FRET inh: -3; MT1-MMP act inh: -3; CendR NRP1 mod: -11

How did O=[N+]([O-])c1cccc(N(CC(O)CN2CCCC2)S(=O)(=O)c2ccccc2)c1 (stereo unspecified) do in these assays?
beta cell repl: 0; Myeloid diff MLP: inactive; DAGLB inhibitor: -1; SENP1 FRET inh: 0; MT1-MMP act inh: -1; CendR NRP1 mod: -9

Results for Cc1[nH]c2ccccc2c1/C=C/c1cc[n+](C)cc1 ?
Myeloid diff MLP: active; DAGLB inhibitor: -47; SENP1 FRET inh: 6; MT1-MMP act inh: -240; CendR NRP1 mod: 129

What do the screens show for `COC(=O)Nc1ccc(S(=O)(=O)N2CCC(C(=O)NC3CCCCC3)CC2)cc1`?
beta cell repl: -3; Myeloid diff MLP: active; DAGLB inhibitor: -3; SENP1 FRET inh: 3; MT1-MMP act inh: 1; CendR NRP1 mod: -12

How did CCOC(=O)c1c2ccc(OCC(=O)N/N=C/c3ccc(C)cc3)cc2n2ccccc12 do in these assays?
beta cell repl: -7; Myeloid diff MLP: inactive; DAGLB inhibitor: -3; SENP1 FRET inh: 6; MT1-MMP act inh: -7; CendR NRP1 mod: -10

Results for COCCNc1c2c(nc3c(-c4ccccc4)c(C)nn13)CCC2 ?
beta cell repl: -1; Myeloid diff MLP: inactive; DAGLB inhibitor: -4; SENP1 FRET inh: -1; MT1-MMP act inh: 4; CendR NRP1 mod: 28*

How did COc1ccc(C#Cc2c(-c3ccsc3)oc3ccc(N4CCOCC4)cc23)cc1 do in these assays?
beta cell repl: -6; Myeloid diff MLP: inactive; DAGLB inhibitor: -2; SENP1 FRET inh: -13; MT1-MMP act inh: 8; CendR NRP1 mod: -8
